The target in the experiment is T1, 3-oxo-5-alpha-steroid 4-dehydrogenase 1 (Rattus norvegicus) (UniProt P24008).
T1 sequence (whole entry): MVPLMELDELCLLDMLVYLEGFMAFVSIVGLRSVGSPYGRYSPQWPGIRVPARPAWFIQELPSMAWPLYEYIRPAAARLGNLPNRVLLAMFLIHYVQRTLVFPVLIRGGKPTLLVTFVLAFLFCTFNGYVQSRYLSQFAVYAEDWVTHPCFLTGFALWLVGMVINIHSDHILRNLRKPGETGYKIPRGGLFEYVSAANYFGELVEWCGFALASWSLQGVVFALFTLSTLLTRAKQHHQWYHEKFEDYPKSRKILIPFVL
Put plainly: In vitro inhibitory activity against rat prostatic 5-alpha-reductase (150 ng/tube). A digest of the protocol: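 Rat prostatic enzyme preparation incubated with radioactive T and excess NADPH in 0.21 mL medium; 150 ng steroid per incubation (approx. 2 μM). Read-out is percent prevention of [³H]T conversion to [³H]DHT vs. control incubation without inhibitor. Duplicate assays, progesterone (150 ng) or a reference azasteroid (25 ng) as positive controls; most values single, separate determinations, approximate.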

In general, inhibition refers to the percentage by which the read-out fell short of the control. The low end stands for a response near the control, the high end for a response far below the control. Turning to `COC(=O)[C@H]1CCC2C3CC[C@H]4CC(=O)OCC4(C)C3CCC21C` (some centres not stated), the inhibition was 0%.

`CN1C(=O)CC[C@@]2(C)C1CC[C@H]1[C@@H]3CC[C@H](O)[C@@]3(C)CC[C@@H]12` (some centres not stated): the inhibition was found to be 72%.

Molecule `CC(=O)O[C@H]1CCC2C3CC[C@H]4CC(=O)NCC4(C)C3CCC21C` (some centres not stated) came in with an inhibition of 35%.

Molecule `CCN1C(=O)CC[C@@]2(C)C1CC[C@@H]1[C@@H]2CC[C@@]2(C)[C@H]1CC[C@@]21CCCO1` (some centres not stated) showed an inhibition of 27%.

With `CC(CO)[C@H]1CC[C@H]2[C@@H]3CCC4N(C)C(=O)CC[C@]4(C)[C@H]3CC[C@]12C` (some centres not stated), the inhibition came to 100%.

`CCN(CC)C(=O)[C@H]1CCC2C3CCC4N(C)C(=O)CC4(C)C3CCC21C` (some centres not stated) registered an inhibition of 7%.

In the case of `CC(C)N(C(=O)[C@H]1CC[C@H]2[C@@H]3CCC4N(C)C(=O)CC[C@]4(C)[C@H]3CC[C@]12C)C(C)C` (some centres not stated), the inhibition turned out to be 100%.

Regarding `CCN(CC)C(=O)[C@H]1CCC2C3CCC4N(CCO)C(=O)CCC4(C)C3CCC21C` (some centres not stated), the inhibition was 0%.

Regarding `CC(=O)[C@H]1CC[C@H]2[C@@H]3CC[C@H]4CS(=O)(=O)C[C@]4(C)[C@H]3CC[C@]12C` (stereo in doubt; 43), the inhibition was 13%.

For the molecule `CCN(CC)C(=O)C[C@H]1CC[C@H]2[C@@H]3CCC4N(C)C(=O)CC[C@]4(C)[C@H]3CC[C@]12C` (some centres not stated), the inhibition was 97%.

Molecule `CCN(CC)C(=O)[C@H]1CC[C@H]2[C@@H]3CC[C@H]4NC(=O)C=C[C@]4(C)[C@H]3CC[C@]12C` had an inhibition of 74%.

The molecule `CN1C(=O)CCC2(C)C3CCC4(C)C(CC[C@@H]4CN)C3CCC12` (some centres not stated) returned an inhibition of 80%.

In turn, `CC(=O)O[C@H]1CCC2C3CC[C@H]4NC(=O)CCCC4(C)C3CCC21C` (some centres not stated) showed an inhibition of 94%.

`CN1C(=O)CCC2(C)C3CCC4(C)/C(=C/C(=O)O)CCC4C3CCC12` (configuration not stated): the inhibition came out at 92%.

`CC(=O)[C@H]1CCC2C3CCC4N(C)C(=O)CCC4(C)C3CCC21C` (some centres not stated): the inhibition worked out at 100%.

Regarding `CN1C(=O)CC[C@@]2(C)C1CC[C@@H]1[C@@H]2CC[C@@]2(C)[C@H]1CC[C@@]21CCCO1` (some centres not stated), the inhibition stood at 81%.

In turn, `CCN(CC)C(=O)[C@H]1CC[C@H]2[C@@H]3CC[C@H]4N(C)C(=O)CC[C@]4(C)[C@H]3CC[C@]12C` displayed an inhibition of 99%.

`CCOC(=O)C[C@H]1CC[C@H]2[C@@H]3CC[C@H]4N(C)C(=O)CC[C@]4(C)[C@H]3CC[C@]12C` showed an inhibition of 88%.

Consider `CCN(CC)C(=O)[C@H]1CC[C@H]2[C@@H]3CC[C@@H]4N(C)C(=O)CC[C@]4(C)[C@H]3CC[C@]12C`, for which the inhibition is 7%.

The molecule `CCN(CC)C(=O)[C@H]1CCC2C3CC[C@H]4N(C)C(=O)[C@@H](C)CC4(C)C3CCC21C` (some centres not stated) showed an inhibition of 99%.

As for `CC(=O)[C@H]1CC[C@H]2[C@@H]3CC[C@H]4CS(=O)(=O)C[C@]4(C)[C@H]3CC[C@]12C` (stereo in doubt; 44), the inhibition was 13%.

`CCN(CC)C(=O)[C@H]1CCC2C3CCC4N(C)/C(=N\C)CCC4(C)C3CCC21C` (some centres not stated): the inhibition is 49%.

`CCN(CC)C(=O)/C=C1\CC[C@H]2[C@@H]3CCC4N(C)C(=O)CC[C@]4(C)[C@H]3CC[C@]12C` (some centres not stated) showed an inhibition of 100%.

In turn, `CC(C(=O)O)[C@H]1CC[C@H]2[C@@H]3CCC4N(C)C(=O)CC[C@]4(C)[C@H]3CC[C@]12C` (some centres not stated) came in with an inhibition of 96%.

`CC(=O)N[C@@H]1CC[C@H]2[C@@H]3CCC4N(C)C(=O)CC[C@]4(C)[C@H]3CC[C@]12C` (some centres not stated): the inhibition stood at 87%.

The molecule `CCN(CC)C(=O)[C@H]1CCC2C3CCC4N(C)C(=O)C5OC5C4(C)C3CCC21C` (some centres not stated) registered an inhibition of 19%.

Molecule `CC(=O)O[C@H]1CCC2C3CC[C@H]4CNC(=O)CCC4(C)C3CCC21C` (some centres not stated) came in with an inhibition of 0%.

For `CCN(CC)C(=O)[C@H]1CCC2C3CC[C@H]4N(C)C(=O)[C@H](O)CC4(C)C3CCC21C` (some centres not stated), the inhibition is 46%.

`CC(=O)O[C@H]1CCC2C3CC[C@H]4CC(=O)NCCC4(C)C3CCC21C` (some centres not stated) gave an inhibition of 0%.

Turning to `CCN(CC)C(=O)[C@H]1CCC2C3CCC4N(C)/C(=N/O)CCC4(C)C3CCC21C` (some centres not stated), the inhibition was found to be 77%.

In turn, `CN1C(=O)CC[C@@]2(C)C1CC[C@H]1[C@@H]3CC[C@H](C(=O)O)[C@@]3(C)CC[C@@H]12` (some centres not stated) returned an inhibition of 90%.

The molecule `CCN(CC)C(=O)[C@H]1CCC2C3CCC4N(NC)C(=O)CCC4(C)C3CCC21C` (some centres not stated) gave an inhibition of 24%.

`CCN(CC)C(=O)[C@H]1CCC2C3CCC4N(C)C(=N)CCC4(C)C3CCC21C` (some centres not stated) displayed an inhibition of 22%.

Molecule `CC12COC(=O)C=C1CCC1C2CCC2(C)C1CC[C@]2(C)O` (some centres not stated) gave an inhibition of 8%.

In turn, `CN1C(=O)CCC2C3CCC4(C)C(CC[C@@H]4O)C3CCC21` (some centres not stated) registered an inhibition of 81%.

As for `C[C@]12CCC(=O)NC1CC[C@@H]1[C@@H]2CC[C@@]2(C)[C@H]1CC[C@@]21CCCO1` (some centres not stated), the inhibition is 68%.

The molecule `CC(=O)O[C@H]1CCC2C3CC[C@H]4CNC(=O)CC4(C)C3CCC21C` (some centres not stated) showed an inhibition of 0%.

The molecule `CCN(CC)C(=O)[C@H]1CCC2C3CCC4N(C)CCCC4(C)C3CCC21C` (some centres not stated) registered an inhibition of 44%.

Molecule `CC(=O)O[C@H]1CCC2C3CC[C@H]4CN(C(C)=O)CCC4(C)C3CCC21C` (some centres not stated) yielded an inhibition of 33%.

Regarding `CN1C(=O)CCC2(C)C1=CCC1C2CCC2(C)C1CC[C@@H]2O` (some centres not stated), the inhibition stood at 36%.

On to `CC(O)[C@H]1CC[C@H]2[C@@H]3CCC4N(C)C(=O)CC[C@]4(C)[C@H]3CC[C@]12C` (some centres not stated), for which the inhibition amounted to 100%.

In turn, `CC(=O)[C@H]1CC[C@H]2[C@@H]3CC[C@H]4CS(=O)(=O)C[C@]4(C)[C@H]3CC[C@]12C` (stereo in doubt; 42) registered an inhibition of 13%.

`CCCCCCCCCC[C@H]1CCC2C3CCC4N(C)C(=O)CCC4(C)C3CCC21C` (some centres not stated) registered an inhibition of 7%.

With `CC(=O)N[C@H]1CCC2C3CCC4N(C)C(=O)CCC4(C)C3CCC21C` (some centres not stated), the inhibition was 76%.

As for `CN1C(=O)CCC2(C)C3CCC4(C)C(CC[C@@H]4C(N)=O)C3CCC12` (some centres not stated), the inhibition was 91%.

`CC(CCC(=O)O)[C@H]1CC[C@H]2[C@@H]3CCC4N(C)C(=O)CC[C@]4(C)[C@H]3CC[C@]12C` (some centres not stated) had an inhibition of 88%.

The molecule `CCN(CC)C(=O)[C@H]1CC[C@H]2[C@@H]3CC[C@@H]4NC(=O)CC[C@]4(C)[C@H]3CC[C@]12C` returned an inhibition of 95%.

In turn, `CCCCCCCCNC(=O)[C@H]1CCC2C3CCC4N(C)C(=O)CCC4(C)C3CCC21C` (some centres not stated) returned an inhibition of 100%.

On to `CC12CCC(=O)NC1CCC1C2CCC2(C)C1CC[C@@H]2O` (some centres not stated), for which the inhibition was found to be 57%.

For the molecule `COC(=O)CCC(C)[C@H]1CC[C@H]2[C@@H]3CCC4N(C)C(=O)CC[C@]4(C)[C@H]3CC[C@]12C` (some centres not stated), the inhibition was found to be 84%.

`CCN(CC)C(=O)[C@H]1CCC2C3CCC4N(C)C(=S)CCC4(C)C3CCC21C` (some centres not stated) gave an inhibition of 50%.

Molecule `CC(=O)[C@H]1CCC2C3CCC4NC(=O)CCC4(C)C3CCC21C` (some centres not stated) gave an inhibition of 100%.

On to `COC(=O)[C@H]1CCC2C3CCC4N(C)C(=O)CCC4(C)C3CCC21C` (some centres not stated), for which the inhibition came out at 96%.

`CCNC(=O)[C@H]1CCC2C3CCC4N(C)C(=O)CCC4(C)C3CCC21C` (some centres not stated) displayed an inhibition of 83%.

On to `CCN(CC)C(=O)CCC(C)[C@H]1CC[C@H]2[C@@H]3CCC4N(C)C(=O)CC[C@]4(C)[C@H]3CC[C@]12C` (some centres not stated), for which the inhibition is 100%.

Molecule `CCN(CC)C(=O)[C@H]1CCC2C3CCC4N(C)C(=O)/C(=C/O)CC4(C)C3CCC21C` (some centres not stated) displayed an inhibition of 48%.

`CCN(CC)C(=O)[C@H]1CCC2C3CCC4N(c5ccccc5)C(=O)CCC4(C)C3CCC21C` (some centres not stated) registered an inhibition of 5%.

Turning to `CCN(CC)C(=O)[C@H]1CCC2C3CCC4N(C)C(=O)C(=O)CC4(C)C3CCC21C` (some centres not stated), the inhibition was found to be 78%.

As to `CC(O)[C@@]1(O)CC[C@H]2[C@@H]3CCC4N(C)C(=O)CC[C@]4(C)[C@H]3CC[C@@]21C` (some centres not stated), the inhibition came out at 100%.

As for `CCN(CC)C(=O)C(C)[C@H]1CC[C@H]2[C@@H]3CCC4N(C)C(=O)CC[C@]4(C)[C@H]3CC[C@]12C` (some centres not stated), the inhibition amounted to 83%.

As to `CCN(CC)C(=O)[C@H]1CC[C@H]2[C@@H]3CC[C@H]4N(C)C(=O)C=C[C@]4(C)[C@H]3CC[C@]12C`, the inhibition turned out to be 63%.

Take `CC12CCNC(=O)C1CCC1C2CCC2(C)C1CC[C@@H]2O` (some centres not stated): the inhibition was 0%.

Source of the values: ChEMBL document CHEMBL1122544, “Azasteroids as inhibitors of rat prostatic 5 alpha-reductase” (J Med Chem, 1984).
